The list is not random: actives were taken first. Their share in the collection is about 2.6%.
ARFGAP1 inh: inhibits rat ARF GTPase activating protein 1 | hit rate 0.26% among 360,000 | inhibition, % at 16.5 µM | Q62848 | AID 651572 | Arfgap1-stimulated ARF1 GTP hydrolysis, GDP FP detection;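 active = inhibition above a per-plate limit, mean inhibition of low control wells plus 3 SD, cut at about 25% in these data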;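 also: 0% = DMSO wells with enzyme and 100% = wells lacking Arfgap1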
Target sequence (Q62848 1-136 limits assumed): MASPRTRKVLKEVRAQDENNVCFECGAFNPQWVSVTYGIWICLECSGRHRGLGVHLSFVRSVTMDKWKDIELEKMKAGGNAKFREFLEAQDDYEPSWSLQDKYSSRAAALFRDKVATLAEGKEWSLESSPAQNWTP
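Replicates: Single well per compound | Assay system: Truncated rat Arfgap1 GAP domain | Control set: No-Arfgap1 wells (100%) versus DMSO full-reaction wells (0%) | Times: Enzyme reaction 120 min at 25 °C after 20 min preincubation | Reagent: Human ARF1(Δ1-17)-GTP substrate | Measured by: Tracer-displacement fluorescence polarization with EDTA stop, 620/688 nm | Measure: Percent inhibition of Arfgap1-stimulated GTP hydrolysis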
SMARCA2 act: increases SMARCA2 function in MMTV reporter cells; MG213 cells, MMTV-luciferase reporter, dexamethasone, overnight; activation, % at 9.1 µM; hit rate 1% among 370,000; AID 652017; in the data active = activation above about 7.8%;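 also: 0% = vehicle wells and 100% = reference activator wells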
ASAP1 inh: blocks human ASAP1-stimulated Arf1 GTP hydrolysis | Q9ULH1 | GDP FP detection | inhibition, % at 16.5 µM | hit rate 0.19% among 360,000 | AID 624377; in the data active = inhibition above about 25%;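 also: 0% = vehicle with enzyme and substrate and 100% = no enzyme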
Target sequence (Q9ULH1 325-724 limits assumed): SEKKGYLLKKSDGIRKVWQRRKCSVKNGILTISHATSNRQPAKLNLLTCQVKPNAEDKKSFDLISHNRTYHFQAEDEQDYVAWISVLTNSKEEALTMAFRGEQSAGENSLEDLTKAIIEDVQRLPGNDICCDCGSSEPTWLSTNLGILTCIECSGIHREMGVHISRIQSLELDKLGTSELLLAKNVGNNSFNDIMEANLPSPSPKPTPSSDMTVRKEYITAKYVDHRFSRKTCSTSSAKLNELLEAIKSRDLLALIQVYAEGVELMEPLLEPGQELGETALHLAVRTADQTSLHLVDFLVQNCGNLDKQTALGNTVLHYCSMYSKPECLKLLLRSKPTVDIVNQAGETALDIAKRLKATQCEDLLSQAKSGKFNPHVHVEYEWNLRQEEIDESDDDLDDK
esBAF inh: SWI/SNF esBAF complex inhibition; reporter increase, % at 12.5 µM; AID 602393; mouse ES cells, Bmi1-luciferase knock-in reporter, 24 h; 100% = twice the neutral-well signal; hit rate 2% among 350,000; in the data active = activation above about 40%;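 also: 0% = median of the plate's neutral control wells and 100% = double that signal; a rise in the Bmi1 reporter signal indicates esBAF inhibition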
SMARCA2 act conf: confirmation of SMARCA2 (BRM) function activators; AID 652260; MG213 cells, MMTV-luciferase with dexamethasone, luminescence, overnight; MG213 cells expressing E1A, Rb sequestered; DMSO wells 0%, reference activator 100%; shares compounds with SMARCA2 act; hit rate 30% among 3,500; activation, % at 9.1 µM;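 active = activation above its plate's cutoff, the mean activation of tested wells plus 3 SD, cut at about 7.9% in these data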
GAL4-VP16 Luc: GAL4-VP16 reporter activation counter-screen; shares compounds with SMARCA2 act; hit rate 41% among 3,500; AID 686939; activation, % at 9.1 µM; HEK293 GAL4-VP16 pG5luc reporter, luciferase luminescence; scaled: DMSO wells 0%, SAHA wells 100%;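 active = activation above the solvent-only control well mean plus 3 SD, averaged across control plates, cut at about 5.2% in these data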
An asterisk follows results filed as active; ? = inconclusive; nt = no result given; ! = a repeat was not active.

SMILES	ARFGAP1 inh	SMARCA2 act	ASAP1 inh	esBAF inh	SMARCA2 act conf	GAL4-VP16 Luc
CC(C)NC(=O)N[C@@H]1CC[C@@H](CCn2cc(-c3ccccc3)nn2)O[C@H]1CO	nt	nt	nt	3	nt	nt
C[C@@H]1CN([C@@H](C)CO)C(=O)c2cc(-c3ccncc3)cnc2O[C@H]1CN(C)C(=O)Nc1ccc2c(c1)OCO2	nt	nt	nt	-2	nt	nt
CC=Cc1ccc2n(c1=O)C[C@H]1[C@H](CO)[C@@H](C(=O)NCCOC)[C@@H]2N1Cc1ccccc1 (mixture of isomers)	nt	nt	nt	-4	nt	nt
CC1(C)CSC(=NCCc2ccccc2)N1C(=O)c1ccc(C#N)cc1	-1	-1	6	nt	nt	nt
CO[C@@H]1CC[C@@H]2CCN(C)C(=O)C[C@H](c3ccccc3)CN(C)C(=O)c3cccc(C#N)c3OC[C@@H]1O2	nt	nt	nt	0	nt	nt
C[C@H]1CN([C@@H](C)CO)S(=O)(=O)c2ccc(C3=CCCC3)cc2O[C@@H]1CN(C)S(=O)(=O)c1cn(C)cn1	nt	nt	nt	4	nt	nt
CCN1CCN(c2ccc(NC(=O)c3ccccc3F)cc2Cl)CC1	7	5	10	31	nt	nt
CNC(=O)C[C@H]1CC[C@H]2[C@@H](COc3ccc(NC(=O)c4ccc(F)cc4)cc3C(=O)N2C)O1	nt	nt	nt	-3	nt	nt
C/C(=N\Nc1cccc([N+](=O)[O-])c1)c1ccccc1O	-1	12*	11	nt	6	5
Cc1cc(N/N=C/c2ccccc2O)nc(-c2ccccc2O)n1	-1	-2	4	nt	nt	nt
O=C(NCC[C@@H]1CC[C@@H](NC(=O)C2CCCC2)[C@@H](CO)O1)c1cc(Cl)cc(Cl)c1	nt	nt	nt	3	nt	nt
CCN1CCC(=NNC(=O)c2ccco2)CC1	-13	14*	-3	6	-1	-1
COc1ccc(NC(=O)c2cc([N+](=O)[O-])ccc2NC(=O)CNCc2ccccn2)c(OC)c1	-5	13*	-5	17	4	1
Cc1ccccc1C(=O)NC(CC(C)C)C(=O)OCc1cc(=O)n2cc(Br)ccc2n1 (stereo not drawn)	8	9.4*	6	nt	5	8.8*
COc1ccc(C(=O)Nc2ccc3c(c2)OC[C@@H](C)N(C(C)=O)C[C@H](C)[C@@H](OC)CN(C)C3=O)cc1	nt	nt	nt	-5	nt	nt
COc1ccccc1Cc1c(-c2ccc(F)cc2)nc2ccc(Cl)cn12	4	-1	12	19	nt	nt
CC(C)C(=O)Nc1ccc2c(c1)C(=O)N(C)[C@@H]1CC[C@H](CC(=O)Nc3ccccc3)O[C@@H]1CO2	nt	nt	nt	1	nt	nt
CCN1CCN(Cc2ccc(NC(=O)c3cc(NC(=O)c4cnnc5ccccc45)cc(OC)c3)cc2C(F)(F)F)CC1	4	14*!	6	-6	8.7*	1
COc1cccc(/C=N/N2CCOCC2)c1O	5	10*	-1	nt	4	3
CCC(=O)N1CCC1(C)C(=O)Nc1cc(-c2ccccc2)nn1C (stereo not drawn)	18	10*	3	65*	1	7.4*
CCCS(=O)(=O)N1CCCC(c2nc(-c3ccc(OC)cc3)no2)C1 (stereo not drawn)	11	2	1	-1	nt	nt
C[C@@H]1CCCCO[C@H](CN(C)Cc2ccncc2)[C@H](C)CN([C@@H](C)CO)C(=O)c2cc(NS(C)(=O)=O)ccc2O1	nt	nt	nt	2	nt	nt
O=C(Nc1ccccc1F)N[C@H]1CC[C@H](CCNC(=O)C2CCCCC2)O[C@H]1CO	nt	nt	nt	-1	nt	nt
Fc1ccc(N/N=C/c2cccnc2)c(F)c1	-2	8.4*	-2	nt	1	1
Cn1c(CN2CCOCC2)nnc1SCC(=O)NCCc1ccccc1	-4	8.2*	6	-6	2	0
SMILES	ARFGAP1 inh	SMARCA2 act	ASAP1 inh	esBAF inh	SMARCA2 act conf	GAL4-VP16 Luc
CCC(=O)N[C@@H]1C=C[C@@H](CC(=O)NCc2ccccc2OC)O[C@H]1CO	nt	nt	nt	0	nt	nt
COC(=O)c1c(C)[nH]c(C(=O)CN2C(=O)C3CC=CCC3C2=O)c1C (stereo not drawn)	1	9.0*	3	?	6	5
Cc1ccc(C)c(NC(=O)C2CC3CCC2C3)c1 (stereo not drawn)	-4	1	-5	26	nt	nt
Cc1ccc(O)c(NC(=O)CN(C)S(=O)(=O)c2ccc(Cl)cc2)c1	-8	11*	-10	4	1	1
O=[N+]([O-])c1ccccc1NCCNc1ncc(C(F)(F)F)cc1Cl	1	4	-17	nt	nt	nt
C[C@H]1CN([C@@H](C)CO)C(=O)c2cccc(NS(=O)(=O)c3ccc(F)cc3)c2O[C@H]1CN(C)Cc1ccc(C(F)(F)F)cc1	nt	nt	nt	-5	nt	nt
O=c1[nH]c2ccccc2c2nc3ccccn3c12	7	12*	-2	49*	16*	7.1*
O=S(=O)(CC(O)COc1ccccc1Cl)c1ccccc1 (stereo not drawn)	2	3	-3	6	nt	nt
O=[N+]([O-])c1cc(C(F)(F)F)ccc1NCCc1c[nH]c2ccccc12	10	-1	-1	8	nt	nt
COc1ccc(C)cc1-n1cnnn1	-1	8.1*	3	nt	0	2
O=C1C(=O)c2ccccc2C(O)=C1c1ccccc1F	-8	-3	7	-2	nt	nt
Cc1cc2cc(OCc3ccccc3)ccc2n1C	19	13*	-5	23	4	8.1*
CCOC(=O)c1ccc(COC(=O)c2ccc3c(c2)-c2ccccc2C3=O)cc1	3	8.9*	1	3	-4	2
CCOC(=O)C1CCN(C(=O)Cn2cnc3sc(C)c(S(=O)(=O)N4CCC(C)CC4)c3c2=O)CC1	11	8.1*	-16	-3	-2	-1
O=C(C[C@@H]1C[C@H]2c3cc(NC(=O)Nc4ccccc4F)ccc3O[C@H]2[C@H](CO)O1)NCc1ccncc1	nt	nt	nt	5	nt	nt
Cn1c(SCC(=O)Nc2ccc(S(=O)(=O)Nc3nccs3)cc2)nc2sc3c(c2c1=O)CCCC3	nt	11*	nt	nt	3	1
CCc1ccc2[nH]c(=O)c(CN(CCN(CC)CC)C(=O)Nc3ccccc3OC)cc2c1	5	9.0*	-13	1	-1	1
CCOC(=O)COc1ccccc1C1Nc2ccccc2C(=O)N1c1cccc(Cl)c1 (stereo not drawn)	2	8.2*	2	nt	7	6.0*
O=c1cc(-c2ccccc2)oc2ccc3ccccc3c12	0	2	4	-74	nt	nt
CCN1CCN(c2ccc(NC(=O)c3ccco3)cc2)CC1	10	8.3*	-3	nt	5	5
O=C(N[C@@H]1CC[C@@H](CC(=O)N2CCC(Cc3ccccc3)CC2)O[C@H]1CO)c1cnccn1	nt	nt	nt	6	nt	nt
CC1C=NC(S(=O)(=O)N2CC[C@@H]3[C@H]2c2cc(-c4ccccc4)ccc2N(C)[C@H]3CO)=N1 (stereo partly drawn)	nt	nt	nt	1	nt	nt
O=C(NCc1ccccc1)C(=O)Nc1cccc(C(=O)O)c1	6	13*	-15	-59	10*	11*
O=C(NC1CCCCC1)c1ccc(-c2ccccc2[N+](=O)[O-])o1	-1	11*	10	89*	8.7*	12*

Source: PubChem BioAssay (several laboratories)
